From ChEMBL document CHEMBL3272089, “Synthesis and antitumor activity of dihydro-5-azacytidine, a hydrolytically stable analogue of 5-azacytidine” (J Med Chem, 1977)
Activity calls are given as the source filed them. The calls are words filed in the database; no cut-off is given here.

Tests used:
L1210 [1] = test: Antitumor activity against mouse L1210 cells allografted in ip dosed mouse assessed as increase in life span at MNTD administered qd on day 1, 5 and 9 post tumor implantation relative to control; type: functional
Summary of the method: (§1)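 L1210 implanted ip in mice. Compound given ip in 0.9% saline on the listed schedule across a dose-response range. % ILS reported at the highest nontoxic dose, or at the dose giving maximal ILS for active compounds. Test minus control body-weight change on day 5 at the highest nontoxic dose.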

L1210 [2] = test: Antitumor activity against mouse L1210 cells allografted in ip dosed mouse assessed as change in body weight at MNTD administered qd on day 1, 5 and 9 post tumor implantation measured on day 5 relative to control; type: functional
Summary of the method: (§2)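 Doses were given ip in 0.9% saline after ip L1210 implantation, as a dose–response series. The reading is the difference in average body weight change (g) between test (T) and control (C) groups, measured on day 5 at the highest nontoxic dose tested.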

L1210 [3] = test: Antitumor activity against mouse L1210 cells allografted in ip dosed mouse assessed as increase in life span at MNTD administered qd from day 1 to day 9 post tumor implantation relative to control; type: functional; summary of the method: as §1
L1210 [4] = test: Antitumor activity against mouse L1210 cells allografted in ip dosed mouse assessed as change in body weight at MNTD administered qd from day 1 to day 9 post tumor implantation measured on day 5 relative to control; type: functional; summary of the method: as §2
L1210 [5] = test: Cytotoxicity against mouse L1210 cells assessed as cessation of growth; type: functional, cell-based
L1210 [6] = test: Cytotoxicity against mouse L1210 cells assessed as cessation of growth in presence of cytidine; type: functional, cell-based
L1210 [7] = test: Cytotoxicity against mouse L1210 cells assessed as cessation of growth in presence of uridine; type: functional, cell-based

In the case of `Cl.NC1=NC(=O)NCN1`, the ILS (L1210 [1]) is reported as 0% and the Activity (L1210 [2]) is reported as 1 g.

`NC1=NC(=O)N([C@@H]2O[C@H](CO)[C@H]3O[B-]4(O[C@H]32)O[C@@H]2[C@H](O4)[C@@H](CO)O[C@H]2N2CNC(N)=NC2=O)CN1.[Na+]` (stereo partly specified) gave an ILS (L1210 [1]) of 80% and an Activity (L1210 [2]) of -1.5 g.

`NC1=NC(=O)N([C@@H]2O[C@H](CO)[C@@H](O)[C@H]2O)CN1` [listing 1 of 2 here] gave an ILS (L1210 [3]) of 86% and an Activity (L1210 [4]) of -3.2 g.

With `NC(N)=NC(=O)N[C@@H]1O[C@H](CO)[C@@H](O)[C@H]1O` the ILS (L1210 [1]) was 0% and the Activity (L1210 [2]) was -2.2 g.

`NC1=NC(=O)N([C@@H]2O[C@H](CO)[C@@H](O)[C@H]2O)CN1` [listing 2 of 2 here] was tested, and the Activity (L1210 [5]) was “Active”, the Activity (L1210 [6]) was “inactive” and the Activity (L1210 [7]) was “inactive”.
